Reference: ChEMBL document CHEMBL1772940, “Design and synthesis of potent and selective aldose reductase inhibitors based on pyridylthiadiazine scaffold” (Eur J Med Chem, 2011)

Columns and labels:
[1] = target: Aldo-keto reductase family 1 member B1 (Rattus norvegicus, UniProt P07943); experiment: Inhibition of Wistar rat lens aldose reductase 2 by spectrophotometric analysis
Method in brief: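 Partially purified lens enzyme (homogenized in cold water, centrifuged 30 min at 0–4 °C, ammonium sulfate 40/50/75% cuts). Mix without DL-glyceraldehyde was preincubated 10 min at 32 °C; the NADPH drop was read at 340 nm at 32 °C in pH 6.2 phosphate, with the substrate-free rate subtracted. At least four concentrations (10^-4–10^-8 M), triplicate; IC50 from log concentration-response regression.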

[2] = system: Aldehyde reductase AKR1A1 (Rattus norvegicus); experiment: Inhibition of Wistar rat kidney aldehyde reductase at 50 uM by spectrophotometric analysis

Row | IC50 [1] [nM] | inhibition [2] [%] | SMILES
1 | 98 | 31.5 | O=C(O)CN1CN(Cc2cccc([N+](=O)[O-])c2)S(=O)(=O)c2cc(Br)cnc21
2 | 1010 | 42.3 | O=C(O)CN1CN(Cc2ccc(C(F)(F)F)cc2)S(=O)(=O)c2cc(Cl)cnc21
3 | 965 | 43.3 | O=C(O)CN1CN(Cc2ccc(C(F)(F)F)cc2)S(=O)(=O)c2cc(Br)cnc21
4 | 11300 | 27.9 | COc1ccc(CN2CN(CC(=O)O)c3ncc(Br)cc3S2(=O)=O)cc1
5 | 6270 | 17.7 | COc1ccc(CN2CN(CC(=O)O)c3ncc(C)cc3S2(=O)=O)cc1
6 | 6540 | 32.3 | COc1ccc(CN2CN(CC(=O)O)c3ncc(Cl)cc3S2(=O)=O)cc1
7 | 1000 | 20.5 | Cc1cnc2c(c1)S(=O)(=O)N(Cc1ccc(C(F)(F)F)cc1)CN2CC(=O)O

The next lines start with the compound.

Row | SMILES | IC50 [1] [nM] | inhibition [2] [%]
8 | O=C(O)CN1CN(Cc2cc(F)c(F)cc2F)S(=O)(=O)c2cc(Cl)cnc21 | 38 | 36.5
9 | O=C(O)CN1CN(Cc2ccc(Br)cc2F)S(=O)(=O)c2cc(Cl)cnc21 | 44 | 36.6
10 | Cc1cnc2c(c1)S(=O)(=O)N(Cc1cccc([N+](=O)[O-])c1)CN2CC(=O)O | 143 | 23.2
11 | O=C(O)CN1CN(Cc2ccc(Br)cc2F)S(=O)(=O)c2cc(Br)cnc21 | 69 | 44.9
12 | Cc1cnc2c(c1)S(=O)(=O)N(Cc1cc(F)c(F)cc1F)CN2CC(=O)O | 84 | 35.4
13 | Cc1cnc2c(c1)S(=O)(=O)N(Cc1ccc(Br)cc1F)CN2CC(=O)O | 127 | 24.6
14 | O=C(O)CN1CN(Cc2cc(F)c(F)cc2F)S(=O)(=O)c2cc(Br)cnc21 | 66 | 44.2
15 | O=C(O)CN1CN(Cc2cccc([N+](=O)[O-])c2)S(=O)(=O)c2cc(Cl)cnc21 | 93 | 40.2
